ChEMBL document CHEMBL5247578, “Effective synthesis of benzimidazoles-imidazo[1,2-a]pyrazine conjugates: A comparative study of mono-and bis-benzimidazoles for antitumor activity” (Eur J Med Chem, 2019)

Legend:
Format in all cases: functional
MDA-MB-468 = assay: Antiproliferative activity against human MDA-MB-468 cells assessed as cell growth inhibition at 10 uM incubated for 48 hrs by sulforhodamine B assay relative to control
Outline: (§1)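 NCI-60 single-dose screen at 10^-5 M. Cells grown in RPMI 1640 with 5% FBS and 2 mM L-glutamine, plated at 5,000–40,000 cells/well, and preincubated 24 h. Drug (DMSO stock) added and incubated 48 h at 37 °C, 5% CO2. Adherent cells fixed with cold TCA, stained with 0.4% SRB in 1% acetic acid, dye solubilized in 10 mM trizma base, A515 read. Percent growth taken against time-zero and untreated control.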

T47D = assay: Antiproliferative activity against human T47D cells assessed as cell growth inhibition at 10 uM incubated for 48 hrs by sulforhodamine B assay relative to control; outline: as §1
Hs-578T = assay: Antiproliferative activity against human Hs-578T cells assessed as cell growth inhibition at 10 uM incubated for 48 hrs by sulforhodamine B assay relative to control; outline: as §1
MCF7 = assay: Antiproliferative activity against human MCF7 cells assessed as cell growth inhibition at 10 uM incubated for 48 hrs by sulforhodamine B assay relative to control; outline: as §1
PC-3 = assay: Antiproliferative activity against human PC-3 cells assessed as cell growth inhibition at 10 uM incubated for 48 hrs by sulforhodamine B assay relative to control; outline: as §1
RXF 393 = assay: Antiproliferative activity against human RXF 393 cells assessed as cell growth inhibition at 10 uM incubated for 48 hrs by sulforhodamine B assay relative to control; outline: as §1
ACHN = assay: Antiproliferative activity against human ACHN cells assessed as cell growth inhibition at 10 uM incubated for 48 hrs by sulforhodamine B assay relative to control
Outline: (§2)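 Single-dose NCI-60 prescreen at 10^-5 M. Cells in RPMI 1640 with 5% FBS and 2 mM L-glutamine, seeded 5,000–40,000 cells/well with 24 h preincubation, then drug exposure for 48 h at 37 °C under 5% CO2. Growth read by SRB staining of TCA-fixed cells at 515 nm against time-zero and untreated controls. Negative growth values denote cell kill.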

A498 = assay: Antiproliferative activity against human A498 cells assessed as cell growth inhibition at 10 uM incubated for 48 hrs by sulforhodamine B assay relative to control; outline: as §2
786-0 = assay: Antiproliferative activity against human 786-0 cells assessed as cell growth inhibition at 10 uM incubated for 48 hrs by sulforhodamine B assay relative to control; outline: as §2
NCI/ADR-RES = assay: Antiproliferative activity against human NCI/ADR-RES cells assessed as cell growth inhibition at 10 uM incubated for 48 hrs by sulforhodamine B assay relative to control; outline: as §1
OVCAR-5 = assay: Antiproliferative activity against human OVCAR-5 cells assessed as cell growth inhibition at 10 uM incubated for 48 hrs by sulforhodamine B assay relative to control; outline: as §1
OVCAR-4 = assay: Antiproliferative activity against human OVCAR-4 cells assessed as cell growth inhibition at 10 uM incubated for 48 hrs by sulforhodamine B assay relative to control; outline: as §1
IGROV-1 = assay: Antiproliferative activity against human IGROV-1 cells assessed as cell growth inhibition at 10 uM incubated for 48 hrs by sulforhodamine B assay relative to control; outline: as §1
SK-MEL-5 = assay: Antiproliferative activity against human SK-MEL-5 cells assessed as cell growth inhibition at 10 uM incubated for 48 hrs by sulforhodamine B assay relative to control; outline: as §1
M14 = assay: Antiproliferative activity against human M14 cells assessed as cell growth inhibition at 10 uM incubated for 48 hrs by sulforhodamine B assay relative to control; outline: as §1
LOX IMVI = assay: Antiproliferative activity against human LOX IMVI cells assessed as cell growth inhibition at 10 uM incubated for 48 hrs by sulforhodamine B assay relative to control; outline: as §1
U-251 = assay: Antiproliferative activity against human U-251 cells assessed as cell growth inhibition at 10 uM incubated for 48 hrs by sulforhodamine B assay relative to control; outline: as §1
SF-539 = assay: Antiproliferative activity against human SF-539 cells assessed as cell growth inhibition at 10 uM incubated for 48 hrs by sulforhodamine B assay relative to control; outline: as §1
SF-268 = assay: Antiproliferative activity against human SF-268 cells assessed as cell growth inhibition at 10 uM incubated for 48 hrs by sulforhodamine B assay relative to control; outline: as §1
SW-620 = assay: Antiproliferative activity against human SW620 cells assessed as cell growth inhibition at 10 uM incubated for 48 hrs by sulforhodamine B assay relative to control; outline: as §1
HCT-15 = assay: Antiproliferative activity against human HCT-15 cells assessed as cell growth inhibition at 10 uM incubated for 48 hrs by sulforhodamine B assay relative to control
Outline: (§3)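 NCI-60 one-dose prescreen at 10^-5 M. Cells grown in RPMI 1640 with 5% FBS and 2 mM glutamine, preincubated 24 h, then exposed 48 h at 37 °C. Adherent lines TCA-fixed, SRB-stained, A515 read. Growth percent relative to time-zero and control; negative values mean cell kill.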

NCI-H522 = assay: Antiproliferative activity against human NCI-H522 cells assessed as cell growth inhibition at 10 uM incubated for 48 hrs by sulforhodamine B assay relative to control; outline: as §1
NCI-H460 = assay: Antiproliferative activity against human NCI-H460 cells assessed as cell growth inhibition at 10 uM incubated for 48 hrs by sulforhodamine B assay relative to control; outline: as §1
NCI-H322M = assay: Antiproliferative activity against human NCI-H322M cells assessed as cell growth inhibition at 10 uM incubated for 48 hrs by sulforhodamine B assay relative to control; outline: as §1
NCI-H23 = assay: Antiproliferative activity against human NCI-H23 cells assessed as cell growth inhibition at 10 uM incubated for 48 hrs by sulforhodamine B assay relative to control; outline: as §1
NCI-H226 = assay: Antiproliferative activity against human NCI-H226 cells assessed as cell growth inhibition at 10 uM incubated for 48 hrs by sulforhodamine B assay relative to control; outline: as §1
HOP-92 = assay: Antiproliferative activity against human HOP-92 cells assessed as cell growth inhibition at 10 uM incubated for 48 hrs by sulforhodamine B assay relative to control; outline: as §3
EKVX = assay: Antiproliferative activity against human EKVX cells assessed as cell growth inhibition at 10 uM incubated for 48 hrs by sulforhodamine B assay relative to control; outline: as §3
A549 = assay: Antiproliferative activity against human A549 cells assessed as cell growth inhibition at 10 uM incubated for 48 hrs by sulforhodamine B assay relative to control; outline: as §2
RPMI-8226 = assay: Antiproliferative activity against human RPMI-8226 cells assessed as cell growth inhibition at 10 uM incubated for 48 hrs by sulforhodamine B assay relative to control; outline: as §1
MOLT-4 = assay: Antiproliferative activity against human MOLT-4 cells assessed as cell growth inhibition at 10 uM incubated for 48 hrs by sulforhodamine B assay relative to control; outline: as §1
CCRF-CEM = assay: Antiproliferative activity against human CCRF-CEM cells assessed as cell growth inhibition at 10 uM incubated for 48 hrs by sulforhodamine B assay relative to control; outline: as §2

`c1ccc(-c2cn3ccnc3c(-c3ccc4ncn(C5CCCCC5)c4c3)n2)cc1` showed an inhibition at 10 µM (MDA-MB-468) of 54.4%, an inhibition at 10 µM (T47D) of -11.1% and an inhibition at 10 µM (Hs-578T) of 23.8%. The inhibition at 10 µM (MCF7) was 38%, the inhibition at 10 µM (PC-3) was 92% and the inhibition at 10 µM (RXF 393) was 45%. For the same compound, the inhibition at 10 µM (ACHN) was 35.9%, the inhibition at 10 µM (A498) was 26.1% and the inhibition at 10 µM (786-0) was 36.8%. The inhibition at 10 µM (NCI/ADR-RES) was 50.5%, the inhibition at 10 µM (OVCAR-5) was 7.87% and the inhibition at 10 µM (OVCAR-4) was 34.5%. For the same compound, the inhibition at 10 µM (IGROV-1) was 11.9%, the inhibition at 10 µM (SK-MEL-5) was 36.5% and the inhibition at 10 µM (M14) was 38.2%. It also gave an inhibition at 10 µM (LOX IMVI) of 39.6%, an inhibition at 10 µM (U-251) of 37.3% and an inhibition at 10 µM (SF-539) of 27.8%. For the same compound, the inhibition at 10 µM (SF-268) was 21.7%, the inhibition at 10 µM (SW-620) was 9.15% and the inhibition at 10 µM (HCT-15) was 51.6%. For the same compound, the inhibition at 10 µM (NCI-H522) was 58.1%, the inhibition at 10 µM (NCI-H460) was 37.8% and the inhibition at 10 µM (NCI-H322M) was 5.25%. For the same compound, the inhibition at 10 µM (NCI-H23) was 45.3%, the inhibition at 10 µM (NCI-H226) was 33.9% and the inhibition at 10 µM (HOP-92) was 53.7%. The inhibition at 10 µM (EKVX) was 24.2%, the inhibition at 10 µM (A549) was 33.3% and the inhibition at 10 µM (RPMI-8226) was 85.7%. The inhibition at 10 µM (MOLT-4) was 67.7% and the inhibition at 10 µM (CCRF-CEM) was 81.2%.
